According to ChEMBL document CHEMBL1255483, “Intra- and extracellular activities of dicloxacillin against Staphylococcus aureus in vivo and in vitro” (Antimicrob Agents Chemother, 2010):
In brackets after ≈: the same amount, converted by molar mass. Activity calls are given as the source filed them. The calls are words filed in the database; no cut-off is given here.

Assays:
[1] = organism: Mus musculus; experiment: Protein binding in NMRI mouse at 10 mg/l by ultrafiltration; assay type: ADME, organism-based; settings: in vivo
Procedure, shortened: (§1)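 Plasma binding was measured by ultrafiltration. EDTA blood from healthy mice, or from NMRI mice infected intraperitoneally for 6 h with E19977, was spiked with DCX at 10–400 mg/liter, with PBS controls. Samples were held 1 h at 37°C, then centrifuged through 30-kDa filters at 3,000 × g for 8 min at 37°C. Total and filtrate drug were measured by S. lutea bioassay.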

[2] = tested on: Staphylococcus aureus; experiment: Bactericidal activity against Staphylococcus aureus ATCC 25923 assessed as log change in bacterial count after 24 hrs; assay type: functional
Procedure, shortened: (§2)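 Extracellular broth time- and concentration-kill test. The inoculum was ~10⁶ CFU/ml, exposed to a wide range of DCX concentrations, with CFU counted after 5 and 24 h. The read-out was Δlog CFU/ml versus time zero (mean ± SD, n = 3). A sigmoidal fit with slope 1 gave Emax and EC50. Cstatic was read by graphical interpolation as the concentration giving no change from the inoculum.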

[3] = Ratio of fAUC (24 hrs) in NMRI mouse at 120 mg/kg administered every 24 hrs to MIC for Staphylococcus aureus E19977; assay type: functional
Procedure, shortened: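 Free-drug AUC24/MIC was modelled for repeated subcutaneous regimens. Single-dose NMRI plasma concentration-time curves were combined with the best-fitting square-root expression for the concentration-dependent free fraction. The result was divided by the E19977 MIC.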

[4] = tested on: Staphylococcus aureus; experiment: Bactericidal activity against Staphylococcus aureus E19977 assessed as log reduction in bacterial count at 10 times MIC after 24 hrs by time-kill assay; assay type: functional
Procedure, shortened: (§3)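 Broth time-kill: MSSA at 10⁶ CFU/ml exposed to a wide range of dicloxacillin concentrations. CFU counted after 5 and 24 h and expressed as change in log₁₀ CFU/ml from time zero. Multiples refer to the MIC by CLSI microdilution at pH 7.4. n = 3.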

[5] = fT>MIC in Staphylococcus aureus E19977 infected NMRI mouse at 240 mg/kg administered every 6 hrs; assay type: functional
Procedure, shortened: (§4)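 Calculated percentage of 24 h at steady state that free plasma DCX exceeds the strain MIC (microdilution, pH 7.4). Concentrations were simulated from single subcutaneous dose plasma curves in NMRI mice (S. lutea bioassay), adjusted with a square-root model of concentration-dependent free fraction from ultrafiltration. The regimen was dosed subcutaneously in mice infected intraperitoneally with 10^7.4 CFU, and peritoneal CFU were read after 24 h of therapy.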

[6] = tested on: THP-1; experiment: Cytotoxicity against human THP1 cells at 500 mg/L after 24 hrs by trypan blue exclusion method; assay type: cell-based; settings: thp-1, 24 h
Procedure, shortened: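 THP-1 macrophage viability was checked by trypan blue exclusion after 24 h of exposure to DCX at concentrations up to 500 mg/liter.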

[7] = Half-life in NMRI mouse at 300 mg/kg, sc; assay type: ADME, organism-based; set-up: dose 300 mg/kg, route subcutaneous; settings: in vivo
Procedure, shortened: (§5)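 Single subcutaneous DCX doses given to NMRI mice. Blood was collected into EDTA tubes, and plasma drug was assayed by microbiological bioassay with S. lutea ATCC 9391 (detection limit 1.5 mg/liter, linear to 100 mg/liter). Values came from noncompartmental analysis. Terminal half-life was fitted monoexponentially to the last four time points. AUC24 combined the trapezoidal rule over mean points with exact integration of the fitted curve extrapolated to 24 h.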

[8] = Ratio of fAUC (24 hrs) in NMRI mouse at 300 mg/kg administered every 12 hrs to MIC for Staphylococcus aureus E19977; assay type: functional
Procedure, shortened: (§6)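 Modeled free AUC over 24 h divided by the MIC, not measured directly. Single subcutaneous DCX doses were given to NMRI mice, and plasma was assayed by S. lutea bioassay. Noncompartmental analysis used trapezoidal mean points plus a fitted monoexponential extrapolated to 24 h. Free fraction came from a square-root fit to plasma ultrafiltration binding (10–400 mg/liter spike, 1 h, 37°C). The MIC was measured by broth microdilution at pH 7.4.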

[9] = tested on: Staphylococcus aureus; experiment: Bactericidal activity against Staphylococcus aureus E19977 assessed as log reduction in bacterial count at 100 times MIC after 5 hrs by time-kill assay; assay type: functional; procedure, shortened: as §3
[10] = tested on: Staphylococcus aureus; experiment: Bactericidal activity against Staphylococcus aureus E19977 assessed as log reduction in bacterial count at 10 times MIC after 5 hrs by time-kill assay; assay type: functional; procedure, shortened: as §3
[11] = tested on: Staphylococcus aureus; experiment: Bacteriostatic activity against Staphylococcus aureus E19977 infected in human THP-1 cells at MIC after 5 hrs; assay type: functional, organism-based
Procedure, shortened: (§7)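 Human THP-1 macrophages were infected with opsonized S. aureus at 4 bacteria per macrophage for 45 min. Non-phagocytized bacteria were removed by washing and a brief incubation in PBS with gentamicin 50 mg/liter. Cells were then incubated up to 24 h with DCX over a wide range of extracellular concentrations. The read-out was Δlog CFU per mg cell protein versus time zero (n = 3), with sigmoidal fitting and Cstatic by interpolation.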

[12] = organism: Mus musculus; experiment: Protein binding in NMRI mouse infected with Staphylococcus aureus E19977 at 90 mg/l by ultrafiltration; assay type: ADME, organism-based; settings: in vivo; procedure, shortened: as §1
[13] = fT>MIC in Staphylococcus aureus E19977 infected NMRI mouse at 200 mg/kg administered every 4 hrs; assay type: functional; procedure, shortened: as §4
[14] = organism: Mus musculus; experiment: Protein binding in NMRI mouse at 180 mg/l by ultrafiltration; assay type: ADME, organism-based; settings: in vivo; procedure, shortened: as §1
[15] = tested on: Staphylococcus aureus; experiment: Bacteriostatic activity against Staphylococcus aureus ATCC 25923 infected in human THP-1 cells after 24 hrs; assay type: functional; procedure, shortened: as §7
[16] = Ratio of fAUC (24 hrs) in NMRI mouse at 80 mg/kg administered every 8 hrs to MIC for Staphylococcus aureus E19977; assay type: functional; procedure, shortened: as §6
[17] = Cmax in NMRI mouse at 30 mg/kg, sc; assay type: ADME, organism-based; set-up: dose 30 mg/kg, route subcutaneous; settings: in vivo
Procedure, shortened: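 Single subcutaneous dicloxacillin doses were given to NMRI mice. EDTA plasma was assayed by microbiological bioassay with S. lutea ATCC 9391 (detection limit 1.5 mg/liter, linear to 100 mg/liter, CV ~5%). Cmax was obtained by noncompartmental analysis.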

[18] = Ratio of fAUC (24 hrs) in NMRI mouse at 30 mg/kg administered every 2 hrs to MIC for Staphylococcus aureus E19977; assay type: functional; procedure, shortened: as §6
[19] = tested on: Staphylococcus aureus; experiment: Bacteriostatic activity against Staphylococcus aureus ATCC 25923 infected in human THP-1 cells at MIC after 5 hrs; assay type: functional, organism-based; procedure, shortened: as §7
[20] = tested on: Staphylococcus aureus; experiment: Antimicrobial activity against Staphylococcus aureus E19977 by broth microdilution method at pH 7.4
[21] = organism: Mus musculus; experiment: Protein binding in NMRI mouse at 270 mg/l by ultrafiltration; assay type: ADME, organism-based; settings: in vivo; procedure, shortened: as §1
[22] = tested on: Staphylococcus aureus; experiment: Antimicrobial activity against Staphylococcus aureus E19977 after 24 hrs; assay type: functional, organism-based; settings: E19977, 24 h; procedure, shortened: as §2
[23] = Ratio of fCmax in NMRI mouse at 80 mg/kg administered every 8 hrs to MIC for Staphylococcus aureus E19977; assay type: functional
Procedure, shortened: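 Free Cmax/MIC was modelled, not measured. Single-dose subcutaneous plasma curves from NMRI mice were projected to the multiple-dose regimens. Free fraction came from a square-root fit of unbound fraction versus total concentration. Binding was measured by ultrafiltration of mouse plasma spiked with 10–400 mg/liter and held 1 h at 37°C. MIC was for strain E19977.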

[24] = organism: Mus musculus; experiment: Protein binding in NMRI mouse at 400 mg/l by ultrafiltration; assay type: ADME, organism-based; settings: in vivo; procedure, shortened: as §1
[25] = Half-life in NMRI mouse at 60 mg/kg, sc; assay type: ADME, organism-based; set-up: dose 60 mg/kg, route subcutaneous; settings: in vivo; procedure, shortened: as §5
[26] = tested on: Staphylococcus aureus; experiment: Bacteriostatic activity against Staphylococcus aureus E19977 at MIC between 5 to 24 hrs; assay type: functional, organism-based; procedure, shortened: as §2

Cc1onc(-c2c(Cl)cccc2Cl)c1C(=O)N[C@@H]1C(=O)N2[C@@H]1SC(C)(C)[C@@H]2C(=O)O [DICLOXACILLIN]
Activity [1]: 93.9%
Emax [2]: -3.19 deltalog10CFU/ml
fAUC/MIC [3]: 43.95 h
FC [4]: 3
fT>MIC [5]: 65.28%
Activity [6]: Non-toxic
half-life [7]: 30 min
fAUC/MIC [8]: 439.15 h
FC [9]: <1
FC [10]: <1
Activity [11]: Active
Activity [12]: 85.6%
fT>MIC [13]: 86.25%
Activity [14]: 87.2%
Activity [15]: 0.11 mg/L
fAUC/MIC [16]: 63.49 h
Cmax [17]: 36000 ng/mL
fAUC/MIC [18]: 39.32 h
Activity [19]: Active
MIC [20]: 0.5 µg/mL (≈ 1.06 µM)
Activity [21]: 84.9%
EC50 [22]: 0.5 µg/mL (≈ 1.06 µM)
Ratio [23]: 30.64
Activity [24]: 83.7%
half-life [25]: 25 min
Activity [26]: Active
